Screens deposited in PubChem BioAssay by several laboratories.
FLuc inhib CS – firefly luciferase enzyme inhibitors, primary screen, artefact control for luciferase-based inhibitor screens, biochemical, luminescence, ATPLite | Luciferin 4-monooxygenase (Photinus pyralis), P08659 | AID 1006, 2008 | hit rate 1.5% among 200,000 | inhibition, % at 10 µM | 10 min;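 active means inhibition above about 50% when tested at 10 µM, limit read from the data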
Target sequence (P08659 whole entry, looked up): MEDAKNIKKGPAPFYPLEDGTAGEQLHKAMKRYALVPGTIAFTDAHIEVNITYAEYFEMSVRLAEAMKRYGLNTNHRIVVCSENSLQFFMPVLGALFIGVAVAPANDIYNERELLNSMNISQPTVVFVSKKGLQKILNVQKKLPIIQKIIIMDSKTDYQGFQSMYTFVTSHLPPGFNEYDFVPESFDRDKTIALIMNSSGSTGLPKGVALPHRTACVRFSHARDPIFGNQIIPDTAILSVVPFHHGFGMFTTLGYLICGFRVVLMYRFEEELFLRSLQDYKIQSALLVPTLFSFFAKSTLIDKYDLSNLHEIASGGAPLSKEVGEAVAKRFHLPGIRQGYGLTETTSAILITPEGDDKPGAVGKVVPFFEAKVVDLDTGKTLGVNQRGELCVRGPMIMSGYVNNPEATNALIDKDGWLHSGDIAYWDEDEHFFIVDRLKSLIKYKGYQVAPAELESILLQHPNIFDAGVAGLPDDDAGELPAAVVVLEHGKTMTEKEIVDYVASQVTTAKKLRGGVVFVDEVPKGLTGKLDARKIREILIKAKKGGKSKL
sdo1 growth – growth rescue of sdo1-depleted yeast, primary screen, S. cerevisiae, bone marrow failure model; S. cerevisiae sdo1-depleted JHY4D growth rescue, OD600 30 h; hits give high values; pdr5 snq2 efflux-pump mutant strain; z-score at 10 µM; hit rate 0.21% among 140,000; AID 817, 2007;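 active means z-score above 3 at both the 24 hr and the 30 hr optical density reads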;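 further: z-score against mean and SD of all compound wells on the same plate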
NF-kB expr up – activators of NF-kB expression in neurons, primary screen, cell-based, HTS; hit rate 1.6% among 190,000; AID 1239, 2008; human neuronal cells, NF-kB reporter expression; hits give high values; fold change at 12.5 µM; in the data active means fold change above about 3.3
APP 5'UTR act – activators of APP 5'UTR luciferase reporter, primary screen, SH-SY5Y cells; SH-SY5Y APP 5'UTR luciferase reporter, luminescence; zero percent = DMSO vehicle wells; activation, % at 2 µM; hit rate 1% among 190,000;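 active means activation above a set limit, based on mean plus 3 SD of controls, cut at about 140% in these data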
FLuc act counter – FLuc activators, initial screening, artefact control for FLuc-dependent activation tests, biochemical, ATPlite luminescence | Luciferin 4-monooxygenase (Photinus pyralis), P08659 | ATPlite luciferase biochemical, 10 min; 0 = ATP-free wells, 1 = DMSO control | activation factor at 10 µM | 200,000 tested, under 10 active | AID 1027, 2008;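 active means luciferase activation factor, scaled between plate controls, of at least 2 with compound at 10 µM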
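assay system = Luciferase/luciferin detection reagent, cell-free biochemical luciferase assay | also added = ATP substrate | times = 10 min post-reagent at room temperature | measured by = luminescence from luciferase reaction | measure = luciferase activation, seen as luminescence increase over controls | benchmarks = low control with PBS replacing ATP, high control enzyme plus ATP without compound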
STAT1 act – STAT1 signaling activators, primary screen, cell-based, HTS, luciferase reporter | activation (% of control), % at 5.5 µM | NIH 3T3 STAT1-luciferase reporter, IFN-gamma, luminescence; 100% = IFN-gamma alone, no compound | hit rate 2.6% among 200,000;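 active means activation above the screen-wide mean activation plus 3 SD, cut at about 130% in these data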;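 further: raw ratio to IFN-gamma control signal so 100% means no change and 0% no light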
Active calls of the source: *; / = not tested or not shown. Hits are enriched below; roughly 4.3% of the tested compounds scored in any of these assays.

SMILES | FLuc inhib CS | sdo1 growth | NF-kB expr up | APP 5'UTR act | FLuc act counter | STAT1 act
O=C(Nc1nc(-c2ccc(Cl)cc2)cs1)C1CCCO1 (configuration not stated) | 1 | / | 2.5 | 36 | 1 | 131*
CC1CCN(C(=O)c2cc(-c3ccccc3O)on2)CC1 | 26 | -1.3 | 7.3* | 134 | 0.7 | 113
Cc1ccc2oc(-c3ccco3)cc(=O)c2c1 | 34 | / | 2.5 | 61 | 0.7 | 138*
N=c1c(-c2nc3ccccc3[nH]2)cc(C(=O)c2cccs2)nn1-c1ccc(Cl)cc1 | / | / | / | 20 | / | 94
COP(=O)(OC)C(Nc1ccc(C)cc1)c1ccc([N+](=O)[O-])cc1 (configuration not stated) | -7 | -0.03 | 1.4 | 20 | 1.1 | 104
COc1cccc(C(=O)Nc2nc3ccccc3[nH]2)c1 | 91* | 0.74 | 2.5 | 150* | 0.1 | 60
Cc1nnc(NC(=O)c2cc3n(n2)C(C(F)(F)F)CC(C2CC2)N3)s1 (configuration not stated) | -7 | 0.73 | 1.2 | 20 | 1.1 | 101
COc1cccc(C(=O)Nc2nnc(C(C)C)s2)c1 | 29 | 0.09 | / | 198* | 0.7 | 136*
Cc1ccc(OCCSc2ncccn2)c(C)c1 | 36 | / | 5.5* | 168* | 0.6 | 136*
O=C(NCCc1ccccc1)C1(c2ccccc2)CC1(Cl)Cl (configuration not stated) | -2 | -0.69 | 3.4* | 2 | 1 | 95
COc1ccc(Br)cc1C(=O)Nc1nnn(C)n1 | -3 | -0.32 | 1.1 | -6 | 1 | 91
O=c1c2cn[nH]c2[nH]c(=S)n1-c1cccc(Cl)c1 | -3 | 1.2 | 1.6 | -12 | 1 | 92
Cc1ccn2c(Nc3ccccc3C)c(-c3cccnc3)nc2c1 | -4 | / | 1.3 | 28 | 1 | 100
CCCN1CCN(C(=O)CN2C(=O)CC(C)(C)S(=O)(=O)c3ccccc32)CC1 | -2 | 0.33 | 1.1 | 6 | 1 | 96
Brc1c(CSc2nc3ccccc3s2)nc2ncccn12 | 24 | -0.46 | 4.5* | 68 | 0.8 | 133*
O=C(/C=C/c1ccc(Cl)c(Cl)c1)NC1=NCCS1 | 3 | / | 1.6 | 25 | 1 | 134*
O=C(Nc1ccccc1)c1cc2n(n1)C(C(F)(F)F)CC(C1CC1)N2 (configuration not stated) | 0 | / | 2.3 | 86 | 1 | 142*
CCC(C)c1ccc(NC(=S)NCc2cccnc2)cc1 (configuration not stated) | -1 | -0.27 | 1.2 | -3 | 1 | 89
c1cnc(SCCOc2ccc3c(c2)CCC3)nc1 | 17 | -0.2 | 7.2* | / | 0.8 | 150*
Cc1cc(Br)ccc1S(=O)(=O)n1ccnc1C | -2 | / | 1.1 | 24 | 1 | 96
CCOC(=O)c1cnc(Nc2nc3ccccc3o2)nc1CN1CCN(C)CC1 | -8 | 0.22 | 0.93 | -17 | 1.1 | 75
C=CCN(c1ccccc1Cl)S(=O)(=O)c1cccc(C(=O)NCCc2ccc(OC)cc2)c1 | -4 | -0.63 | 1.2 | -4 | 1 | 90
COc1nc(C)nc2c1sc1nc3c(cc12)COC(C)(C)C3 | 5 | 0.25 | 2.6 | 55 | 1 | 137*
c1cnc2nc(-c3ccc4c(c3)OCO4)cn2c1 | 55* | / | 2.2 | 62 | 0.4 | 136*
O=C(N/N=C/c1cn(-c2cccs2)nc1-c1ccccc1)c1ccccc1Br | 8 | -0.08 | 0.61 | 19 | 0.9 | 96
SMILES | FLuc inhib CS | sdo1 growth | NF-kB expr up | APP 5'UTR act | FLuc act counter | STAT1 act
O=C(c1ccc(F)cc1)N1CCN(c2ncccn2)CC1 | -8 | 0.05 | 0.95 | 7 | 1.1 | 112
Cc1ccc(CSc2nnc(SCC(=O)N/N=C/C=C/c3ccccc3[N+](=O)[O-])s2)cc1 | 59* | -0.29 | 1.2 | -36 | 0.4 | 98
Clc1ccc(C2=NNC(=NCc3ccc4c(c3)OCO4)SC2)cc1 | -5 | -0.55 | 1.2 | 1 | 1 | 94
O=C(COC(=O)CNC(=O)c1ccccc1)Nc1ccc(Cl)cc1C(F)(F)F | -4 | 0.19 | 1.1 | -12 | 1 | 94
CCn1c(-c2ccc(F)cc2)cnc1SCC(=O)N1CCCCC1C (configuration not stated) | 6 | 0.05 | 2.9 | 69 | 0.9 | 132*
c1ccc2c(c1)oc1c(N3CCN(Cc4ccc5c(c4)OCO5)CC3)ncnc12 | -4 | -1.3 | 1.3 | 20 | 1 | 113
